Experimental data taken from ChEMBL document CHEMBL1136954, “Toward the back-up of boceprevir (SCH 503034): discovery of new extended P4-capped ketoamide inhibitors of hepatitis C virus NS3 serine protease with improved potency and pharmacokinetic profiles” (J Med Chem, 2009).

Tests used:
[1] = Cytotoxicity against human hepatocytes assessed as effect on GAPDH RNA level […]; format: cell-based, Hepatocyte
Procedure, shortened: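 Counter-screen for cellular toxicity measuring GAPDH; CC50 reported.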

[2] = Inhibition of HCV NS4A-tethered single chain NS3 serine protease by spectrophotometric assay; design: species or system Hepacivirus hominis
Procedure, shortened: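 Continuous assay with NS4A-tethered single-chain NS3 serine protease; potency given as Ki*.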

[3] = system: Hepatitis C virus; assay: Antiviral activity against Hepatitis C virus genotype 1 infected in human hepatocytes by replicon assay; format: functional, Hepacivirus hominis; conditions: genotype 1, Hepatocyte
Procedure, shortened: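 HCV genotype 1 replicon cell assay; EC90 reported, within 3-fold at 95% confidence for a single assay and within 2-fold for multiple assays.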

Row | SMILES | CC50 [1] | Ki [2] | EC90 [3]
1 | CC1(NC(=O)N[C@H](C(=O)N2C[C@H]3[C@@H](C2C(=O)NC(CC2CCC2)C(=O)C(N)=O)C3(C)C)C(C)(C)C)CCCCC1 (some centres undefined) | > 5 µM | 0.008 µM | 0.2 µM
2 | CC(C)[C@H](NC(=O)N[C@H](C(=O)N1C[C@H]2[C@@H]([C@H]1C(=O)NC(CC1CC1)C(=O)C(N)=O)C2(C)C)C(C)(C)C)C(=O)C(C)(C)C (mixture of isomers) | > 5 µM | 0.012 µM | 0.2 µM
3 | CC(C)C(=O)[C@@H](NC(=O)N[C@H](C(=O)N1C[C@H]2[C@@H]([C@H]1C(=O)NC(CC1CC1)C(=O)C(N)=O)C2(C)C)C(C)(C)C)C(C)C (mixture of isomers) | > 5 µM | 0.012 µM | 0.15 µM
4 | CC(C)[C@H](NC(=O)N[C@H](C(=O)N1C[C@H]2[C@@H]([C@H]1C(=O)NC(CC1CC1)C(=O)C(N)=O)C2(C)C)C(C)(C)C)C(=O)C1CCC1 (mixture of isomers) | > 5 µM | 0.02 µM | 0.35 µM
5 | CC(C)[C@H](NC(=O)N[C@H](C(=O)N1C[C@H]2[C@@H]([C@H]1C(=O)NC(CC1CC1)C(=O)C(N)=O)C2(C)C)C(C)(C)C)c1nnn[nH]1 (mixture of isomers) | > 5 µM | 0.01 µM | 1 µM
6 | CC(C)[C@@H](Cc1ccccc1)NC(=O)N[C@H](C(=O)N1C[C@H]2[C@@H]([C@H]1C(=O)NC(CC1CC1)C(=O)C(N)=O)C2(C)C)C(C)(C)C (mixture of isomers) | > 5 µM | 0.059 µM | 
7 | CO/N=C(\c1ccccc1)[C@@H](NC(=O)N[C@H](C(=O)N1C[C@H]2[C@@H]([C@H]1C(=O)NC(CC1CC1)C(=O)C(N)=O)C2(C)C)C(C)(C)C)C(C)C (mixture of isomers) | > 5 µM | 0.05 µM | 
8 | CC(C)[C@H](NC(=O)N[C@H](C(=O)N1C[C@H]2[C@@H]([C@H]1C(=O)NC(CC1CC1)C(=O)C(N)=O)C2(C)C)C(C)(C)C)C(=O)C1CCCCC1 (mixture of isomers) | > 5 µM | 0.013 µM | 0.2 µM
9 | CC(C)[C@H](NC(=O)N[C@H](C(=O)N1C[C@H]2[C@@H]([C@H]1C(=O)NC(CC1CC1)C(=O)C(N)=O)C2(C)C)C(C)(C)C)[C@H](O)c1ccccc1 (mixture of isomers) | > 5 µM | 0.077 µM | 
10 | C=C(c1ccccc1)[C@@H](NC(=O)N[C@H](C(=O)N1C[C@H]2[C@@H]([C@H]1C(=O)NC(CC1CC1)C(=O)C(N)=O)C2(C)C)C(C)(C)C)C(C)C (mixture of isomers) | > 5 µM | 0.05 µM | 
11 | C=CCNC(=O)C(=O)C(CCCC)NC(=O)[C@@H]1[C@@H]2[C@H](CN1C(=O)[C@@H](NC(=O)N[C@H](C(=O)C1CC1)C1CCCCC1)C(C)(C)C)C2(C)C (mixture of isomers) | > 5 µM | 0.038 µM | 0.9 µM
12 | C=CCNC(=O)C(=O)C(CC1CC1)NC(=O)[C@@H]1[C@@H]2[C@H](CN1C(=O)[C@@H](NC(=O)N[C@H](C(=O)C1CC1)C1CCCCC1)C(C)(C)C)C2(C)C (mixture of isomers) | > 5 µM | 0.027 µM | 0.45 µM
13 | CC(C)[C@@](C)(NC(=O)N[C@H](C(=O)N1C[C@H]2[C@@H]([C@H]1C(=O)NC(CC1CC1)C(=O)C(N)=O)C2(C)C)C(C)(C)C)C(=O)OCc1ccccc1 (mixture of isomers) | > 5 µM | 0.29 µM | 
14 | CO[C@H](c1ccccc1)[C@@H](NC(=O)N[C@H](C(=O)N1C[C@H]2[C@@H]([C@H]1C(=O)NC(CC1CC1)C(=O)C(N)=O)C2(C)C)C(C)(C)C)C(C)C (mixture of isomers) | > 5 µM | 0.06 µM | 
15 | CC(=O)[C@@H](NC(=O)N[C@H](C(=O)N1C[C@H]2[C@@H]([C@H]1C(=O)NC(CC1CC1)C(=O)C(N)=O)C2(C)C)C(C)(C)C)C(C)C (mixture of isomers) | > 5 µM | 0.014 µM | 0.4 µM
